From ChEMBL document CHEMBL1127450, “Synthesis and antiviral activity evaluation of some aminoadamantane derivatives” (1994)
≈ marks a conversion by molar mass, not a printed value.

Key:
Type in all cases: functional
CCRF-CEM [1] = assay: Tested for minimum inhibitory concentration required to reduce virus-induced cell viability by 50% on CEM cell line; details: Homo sapiens
CCRF-CEM [2] = assay: Tested for minimum inhibitory concentration required to reduce virus-induced cytopathicity by 50% on CEM cell line infected with HIV-2 virus; details: Homo sapiens
CCRF-CEM [3] = assay: Tested for minimum inhibitory concentration required to reduce virus-induced cytopathicity by 50% was evaluated on CEM cell line infected with HIV-1 virus; details: Homo sapiens
HEF [4] = assay: Tested for minimum inhibitory concentration required to cause a microscopically detectable alteration of normal cell morphology by 50% on HEF cell line; details: Homo sapiens
Summary of the method: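 Human embryonic skin-muscle fibroblasts (HEF) were used. The value is the minimum concentration that causes a microscopically detectable alteration of normal cell morphology. Values are averages of at least two separate experiments.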

HEF [5] = assay: Tested for minimum inhibitory concentration required to reduce […] by 50% on HEF cell line; details: Homo sapiens
Summary of the method: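 Human embryonic lung fibroblasts (HEF) were used for cell proliferation. The value is the concentration that reduces cell proliferation by 50%. Values are averages of at least two separate experiments.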

HEF [6] = assay: Tested for minimum inhibitory concentration required to reduce virus-induced cytopathicity by 50% on HEF cell line infected with HSV-1 virus; details: Homo sapiens
Summary of the method: (§1)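 Human embryonic skin-muscle fibroblasts (HEF) were infected with the stated virus. The value is the concentration that reduces virus-induced cytopathicity by 50%. Values are averages of at least two separate experiments.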

HEF [7] = assay: Tested for minimum inhibitory concentration required to reduce virus-induced cytopathicity by 50% on HEF cell line infected with vesicular stomatitis virus; details: Homo sapiens; summary of the method: as §1
HEF [8] = assay: Tested for minimum inhibitory concentration required to reduce virus-induced cytopathicity by 50% on HEF cell line infected with HSV-2 virus; details: Homo sapiens; summary of the method: as §1
HEF [9] = assay: Tested for minimum inhibitory concentration required to reduce virus-induced cytopathicity by 50% on HEF cell line infected with thymidine kinase-deficient herpes simplex virus type 1 (TK-HSV-1); details: Homo sapiens; summary of the method: as §1
HEF [10] = assay: Tested for minimum inhibitory concentration required to reduce virus-induced cytopathicity by 50% on HEF cell line infected with vaccinia virus; details: Homo sapiens; summary of the method: as §1
HeLa [11] = assay: Tested for minimum inhibitory concentration required to cause a microscopically detectable alteration of normal cell morphology by 50% on HeLa cell line; details: Homo sapiens
Summary of the method: (§2)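 HeLa (human epithelial), MDCK (Madin-Darby canine kidney) or Vero (African green monkey kidney) cells were scored by microscopy. The value is the minimum concentration that causes a detectable alteration of normal cell morphology. Values are averages of at least two separate experiments.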

HeLa [12] = assay: Tested for minimum inhibitory concentration required to reduce virus-induced cytopathicity by 50% on HeLa cell line infected with RSV virus; details: Homo sapiens
Summary of the method: (§3)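 HeLa (human epithelial), MDCK (Madin-Darby canine kidney) or Vero (African green monkey kidney) cells were infected with the stated virus. The value is the concentration that reduces virus-induced cytopathicity by 50%. Values are averages of at least two separate experiments.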

HeLa [13] = assay: Tested for minimum inhibitory concentration required to reduce virus-induced cytopathicity by 50% on HeLa cell line infected with polio 1 virus; details: Homo sapiens; summary of the method: as §3
MDCK [14] = assay: Tested for minimum inhibitory concentration required to reduce virus-induced cytopathicity by 50% on MDCK cell line infected with influenza A virus; details: Canis lupus familiaris; summary of the method: as §3
MDCK [15] = assay: Tested for minimum inhibitory concentration required to reduce virus-induced cytopathicity by 50% on MDCK cell line infected with influenza B virus; details: Canis lupus familiaris; summary of the method: as §3
MDCK [16] = assay: Tested for minimum inhibitory concentration required to cause a microscopically detectable alteration of normal cell morphology by 50% on MDCK cell line; details: Canis lupus familiaris; summary of the method: as §2
Vero [17] = assay: Tested for minimum inhibitory concentration required to cause a microscopically detectable alteration of normal cell morphology by 50% on vero cell line; details: Chlorocebus sabaeus; summary of the method: as §2
Vero [18] = assay: Tested for minimum inhibitory concentration required to reduce virus-induced cytopathicity by 50% on vero cell line infected with Reo 1 virus; details: Chlorocebus sabaeus; summary of the method: as §3
Vero [19] = assay: Tested for minimum inhibitory concentration required to reduce virus-induced cytopathicity by 50% on vero cell line infected with coxsackie B4 virus; details: Chlorocebus sabaeus; summary of the method: as §3
Vero [20] = assay: Tested for minimum inhibitory concentration required to reduce virus-induced cytopathicity by 50% on vero cell line infected with parainfluenza 3 virus; details: Chlorocebus sabaeus; summary of the method: as §3
Vero [21] = assay: Tested for minimum inhibitory concentration required to reduce virus-induced cytopathicity by 50% on vero cell line infected with semliki forest virus; details: Chlorocebus sabaeus; summary of the method: as §3
Vero [22] = assay: Tested for minimum inhibitory concentration required to reduce virus-induced cytopathicity by 50% on vero cell line infected with sindbis virus; details: Chlorocebus sabaeus; summary of the method: as §3
Vero [23] = assay: Tested for minimum inhibitory concentration required to cause a microscopically detectable alteration of normal cell morphology by 50% on Vero cell line; details: Chlorocebus sabaeus; summary of the method: as §2
HeLa [24] = assay: tested for minimum inhibitory concentration required to cause a microscopically detectable alteration of normal cell morphology by 50% on HeLa cell line; details: Homo sapiens; summary of the method: as §2

| SMILES | MIC50 (CCRF-CEM [1]) | MIC50 (CCRF-CEM [2]) | MIC50 (CCRF-CEM [3]) | MIC50 (HEF [4]) | MIC50 (HEF [6]) | MIC50 (HEF [7]) | MIC50 (HEF [8]) | MIC50 (HEF [9]) | MIC50 (HEF [10]) | MIC50 (HeLa [11]) | MIC50 (HeLa [12]) | MIC50 (HeLa [13]) | MIC50 (MDCK [14]) | MIC50 (MDCK [15]) | MIC50 (MDCK [16]) | MIC50 (Vero [18]) | MIC50 (Vero [19]) | MIC50 (Vero [20]) | MIC50 (Vero [21]) | MIC50 (Vero [22]) | further results |
| --- | --- | --- | --- | --- | --- | --- | --- | --- | --- | --- | --- | --- | --- | --- | --- | --- | --- | --- | --- | --- | --- |
| C1CNC2(C1)C1CC3CC(C1)CC2C3 (configuration not stated) | 100 µg/mL (≈ 523 µM) | > 40 µg/mL | > 40 µg/mL | ≥ 400 µg/mL | 200 µg/mL (≈ 1050 µM) | > 200 µg/mL | > 200 µg/mL | > 200 µg/mL | > 200 µg/mL | > 200 µg/mL | > 200 µg/mL | > 200 µg/mL | > 30 µg/mL | > 200 µg/mL | > 200 µg/mL | > 200 µg/mL | > 200 µg/mL | > 200 µg/mL | > 200 µg/mL | > 200 µg/mL | MIC50 (HEF [5]): > 50 µg/mL; MIC50 (Vero [17]): ≥ 400 µg/mL |
| NC1CC12C1CC3CC(C1)CC2C3 (configuration not stated) | 32 µg/mL (≈ 180 µM) | > 8 µg/mL | > 8 µg/mL | 40 µg/mL (≈ 226 µM) | > 20 µg/mL | > 20 µg/mL | > 20 µg/mL | > 20 µg/mL | > 20 µg/mL | 40 µg/mL (≈ 226 µM) | 30 µg/mL (≈ 169 µM) | > 20 µg/mL | 30 µg/mL (≈ 169 µM) | > 100 µg/mL | 100 µg/mL (≈ 564 µM) | > 40 µg/mL | > 40 µg/mL | > 40 µg/mL | > 40 µg/mL | > 40 µg/mL | MIC50 (HEF [5]): 80 µg/mL (≈ 451 µM); MIC50 (Vero [23]): 100 µg/mL (≈ 564 µM) |
| CN(C)C1CC12C1CC3CC(C1)CC2C3 (configuration not stated) | > 200 µg/mL | > 200 µg/mL | > 200 µg/mL | ≥ 400 µg/mL | > 200 µg/mL | > 200 µg/mL | > 200 µg/mL | > 200 µg/mL | > 200 µg/mL | ≥ 400 µg/mL | > 200 µg/mL | > 400 µg/mL | 6 µg/mL (≈ 29.2 µM) | > 100 µg/mL | 100 µg/mL (≈ 487 µM) | 400 µg/mL (≈ 1950 µM) | > 400 µg/mL | 100 µg/mL (≈ 487 µM) | > 400 µg/mL | > 400 µg/mL | MIC50 (HEF [5]): > 200 µg/mL; MIC50 (Vero [17]): > 400 µg/mL |
| CNCC1CC12C1CC3CC(C1)CC2C3 (configuration not stated) | 4 µg/mL (≈ 19.5 µM) | > 8 µg/mL | > 8 µg/mL | 40 µg/mL (≈ 195 µM) | > 20 µg/mL | > 20 µg/mL | > 20 µg/mL | > 20 µg/mL | > 20 µg/mL | 40 µg/mL (≈ 195 µM) | 30 µg/mL (≈ 146 µM) | > 20 µg/mL | > 20 µg/mL | > 20 µg/mL | 20 µg/mL (≈ 97.4 µM) | > 20 µg/mL | > 20 µg/mL | > 20 µg/mL | > 20 µg/mL | > 20 µg/mL | MIC50 (HEF [5]): 50 µg/mL (≈ 243 µM); MIC50 (Vero [17]): 40 µg/mL (≈ 195 µM) |
| CN(C)CC1CC12C1CC3CC(C1)CC2C3 (configuration not stated) | 23 µg/mL (≈ 105 µM) | > 40 µg/mL | > 40 µg/mL | 40 µg/mL (≈ 182 µM) | > 20 µg/mL | > 20 µg/mL | > 20 µg/mL | > 20 µg/mL | > 20 µg/mL | 100 µg/mL (≈ 456 µM) | 40 µg/mL (≈ 182 µM) | > 70 µg/mL | > 40 µg/mL | > 100 µg/mL | 70 µg/mL (≈ 319 µM) | > 70 µg/mL | > 70 µg/mL | > 70 µg/mL | > 70 µg/mL | > 70 µg/mL | MIC50 (HEF [5]): 95 µg/mL (≈ 433 µM); MIC50 (Vero [17]): 100 µg/mL (≈ 456 µM) |
| CCN1CCCC12C1CC3CC(C1)CC2C3 (configuration not stated) | > 200 µg/mL | > 200 µg/mL | > 200 µg/mL | > 400 µg/mL | > 400 µg/mL | ≥ 400 µg/mL | > 400 µg/mL | ≥ 400 µg/mL | > 400 µg/mL |  | > 200 µg/mL | > 400 µg/mL | 2.4 µg/mL (≈ 10.9 µM) | > 200 µg/mL | > 200 µg/mL | > 400 µg/mL | > 400 µg/mL | > 400 µg/mL | > 400 µg/mL | > 400 µg/mL | MIC50 (HEF [5]): > 200 µg/mL; MIC50 (HeLa [24]): > 400 µg/mL; MIC50 (Vero [17]): > 400 µg/mL |
| CN1CCCC12C1CC3CC(C1)CC2C3 (configuration not stated) | > 200 µg/mL | > 200 µg/mL | > 200 µg/mL | > 400 µg/mL | ≥ 400 µg/mL | ≥ 400 µg/mL | > 400 µg/mL | ≥ 400 µg/mL | > 400 µg/mL | > 400 µg/mL | > 200 µg/mL | > 400 µg/mL | 0.56 µg/mL (≈ 2.73 µM) | > 200 µg/mL | > 200 µg/mL | > 400 µg/mL | > 400 µg/mL | > 400 µg/mL | > 400 µg/mL | > 400 µg/mL | MIC50 (HEF [5]): > 50 µg/mL; MIC50 (Vero [17]): > 400 µg/mL |
| NC12CC3CC(CC(C3)C1)C2 [AMANTADINE] |  |  |  |  |  |  |  |  |  | 100 µg/mL (≈ 661 µM) | > 100 µg/mL |  | 100 µg/mL (≈ 661 µM) | > 200 µg/mL | > 100 µg/mL |  |  |  |  |  |  |
| NC(=O)c1ncn([C@@H]2O[C@H](CO)[C@@H](O)[C@H]2O)n1 [RIBAVIRIN] |  |  |  | > 400 µg/mL | 200 µg/mL (≈ 819 µM) | 20 µg/mL (≈ 81.9 µM) | > 400 µg/mL | ≥ 200 µg/mL | 70 µg/mL (≈ 287 µM) | > 200 µg/mL | 2.8 µg/mL (≈ 11.5 µM) | 70 µg/mL (≈ 287 µM) | 1.2 µg/mL (≈ 4.91 µM) | 4 µg/mL (≈ 16.4 µM) | > 200 µg/mL | 20 µg/mL (≈ 81.9 µM) | 300 µg/mL (≈ 1230 µM) | 70 µg/mL (≈ 287 µM) | 20 µg/mL (≈ 81.9 µM) | 70 µg/mL (≈ 287 µM) | MIC50 (Vero [17]): > 400 µg/mL |
